# Assay results of several laboratories.
# Compare with care: the assays were run in different laboratories.
# BRAF V600E: Serine/threonine-protein kinase B-raf (BRAF, Homo sapiens, UniProt P15056, V600E)
# BRAF: Serine/threonine-protein kinase B-raf (BRAF, Homo sapiens, UniProt P15056)
SMILES,target,read-out,action,method,tested at,measurement,value
COc1ccc(-c2csc(NN=C(CS(=O)(=O)c3ccccc3)c3ccc(F)cc3)n2)cc1,BRAF V600E,enzyme activity,inhibitor,ATP luminescence,1 µM,inhibition,72%
Cc1cnn2ncc(-c3ccnc(N(C)C)n3)c2c1,BRAF V600E,binding,,,1 µM,remaining binding,91%
CC(C)(O)[C@H]1CC[C@H](Nc2ccc3ncc(-c4cccc(C(F)(F)F)c4)n3n2)CC1,BRAF,enzyme activity,inhibitor,,1 µM,remaining activity,93.8%
Cc1ccc(C(=O)NCc2ccsc2)cc1C#Cc1cn(C(C)C)c2ncnc(N)c12,BRAF V600E,enzyme activity,inhibitor,,1 µM,activity vs control,9%
Cc1ccc(NC(=O)c2ccc(CN3CCN(C)CC3)cc2)cc1Nc1nc(-c2cccnc2)cs1,BRAF,cell-free assay,,,0.5 µM,remaining signal,92.3%
Cc1c(NC(=O)c2cc(C(N)=O)nc3cc(F)ccc23)c(C(F)(F)F)nn1Cc1ccc(C#N)cc1,BRAF,cell-free assay,,competition with immobilised ligand,1 µM,remaining binding,91%
CC(C)(C)c1nc(-c2cccc(NS(=O)(=O)c3c(F)cccc3F)c2F)c(-c2ccnc(N)n2)s1,BRAF V600E,enzyme activity,inhibitor,radiometric,1 µM,activity vs control,1%
N[C@@H]1CCN(c2nccc(-c3cnn4ncccc34)n2)C1,BRAF V600E,binding,,,1 µM,remaining binding,97%
Cc1ccc(C(=O)Nc2ccc(CN3CCN(C)CC3)c(C(F)(F)F)c2)cc1C#Cc1cnc2cccnn12,BRAF,cell-free assay,,,23.5 nM,remaining signal,15%
Cc1ccc(C(CS(=O)(=O)c2ccccc2)=NNC2=NC(=O)C(=NNc3ccc(Cl)cc3)S2)cc1,BRAF V600E,enzyme activity,inhibitor,ATP luminescence,1 µM,inhibition,61%
COc1cc2nccc(Oc3ccc(NC(=O)Nc4ccc(F)cc4F)c(F)c3)c2cc1OC,BRAF,thermal stability,,DSF,10 µM,ΔTm,> 10 °C
Nc1ncnc2occ(-c3ccc(NC(=O)Nc4cc(C(F)(F)F)ccc4F)cc3)c12,BRAF,cell-free assay,,,20 µM,remaining signal,0.8%
N#CCCc1ccc2c(c1)-c1[nH]c3ccc([N+](=O)[O-])cc3c1CC(=O)N2,BRAF,cell-free assay,,,0.5 µM,remaining signal,99.3%
NC(=S)NN=C(CS(=O)(=O)c1ccccc1)c1ccc(F)cc1,BRAF V600E,enzyme activity,inhibitor,ATP luminescence,0.1 µM,inhibition,51%
O=C1NC(=O)c2cc(Nc3ccc(F)cc3)c(Nc3ccc(F)cc3)cc21,BRAF,cell-free assay,,,0.5 µM,remaining signal,94.2%
O=C(NS(=O)(=O)c1ccc(NCC2CCOCC2)c([N+](=O)[O-])c1)c1ccc(N2CCN(Cc3ccc(C(F)(F)F)cc3-c3ccc(Cl)cc3)CC2)cc1Oc1cnc2[nH]ccc2c1,BRAF V600E,cell-free assay,,competition with immobilised ligand,1 µM,remaining binding,83%
COc1cc(Cl)c(C(=O)N[C@@H](CN[C@H]2CC[C@@H](N)CC2)Cc2ccc(C#N)cc2)cc1-c1ccc(CN[C@H](C)c2ccc(C)cc2)o1,BRAF,enzyme activity,inhibitor,,1 µM,remaining activity,97%
CNC(=O)Nc1ccc2c(c1)[C@@]1(CC2)OC(=O)N(CC(=O)N(Cc2ccc(F)cc2)[C@@H](C)C(F)(F)F)C1=O,BRAF V600E,cell-free assay,,competition with immobilised ligand,1 µM,remaining binding,96%
Cc1cc(NC(=O)c2cccc3cc(-c4cccc5[nH]nc(N)c45)ccc23)ccc1F,BRAF V600E,enzyme activity,inhibitor,,0.1 µM,activity vs control,100%
O=C1NC(c2ccccn2)Sc2ccccc21 (centres unmarked),BRAF V600E,cell-free assay,,competition with immobilised ligand,1 µM,remaining binding,94%
CC(C)(C)c1nc2c(s1)c1nc(N)ncc1c1ccc(NS(=O)(=O)c3c(F)cccc3F)c(F)c12,BRAF,enzyme activity,inhibitor,radiometric,1 µM,remaining activity,27%
Cc1nc(N2CC[C@@H](O)C2)ncc1-c1cc(C(F)(F)F)cc2[nH]ncc12,BRAF,cell-free assay,,competition with immobilised ligand,1 µM,remaining binding,73%
Cc1sc(C(=O)NC2COC2)cc1-n1cc(NC(=O)Nc2c(F)cccc2Cl)cn1,BRAF,enzyme activity,inhibitor,,10 µM,remaining activity,105%
CCCCN(CCCC)C(=O)CN1C[C@H](c2cc(OC)c3c(c2)OCO3)[C@@H](C(=O)O)[C@@H]1CC(C)(C)CCC,BRAF V600E,cell-free assay,,competition with immobilised ligand,1 µM,remaining binding,89.1%
CC(C)(C)c1nc(-c2cccc(NS(=O)(=O)c3c(F)cccc3F)c2F)c(-c2ccnc(N)n2)s1,BRAF V600E,enzyme activity,inhibitor,ATP luminescence,1 µM,inhibition,81%
O=C(Nc1cnc(Oc2ccc(F)cc2)nc1)N1CCc2ncccc2[C@@H]1c1ccc(F)cc1,BRAF V600E,cell-free assay,,competition with immobilised ligand,1 µM,remaining binding,83%
Cc1ccc(C(CS(=O)(=O)c2ccccc2)=NNc2nc(-c3ccc(OCCCCOc4ccc(-c5csc(NN=C(CS(=O)(=O)c6ccccc6)c6ccc(C)cc6)n5)cc4)cc3)cs2)cc1,BRAF V600E,enzyme activity,inhibitor,ATP luminescence,1 µM,inhibition,84%
CCOCCn1cc(C(=O)Nc2ccc(-n3nc(-c4cccnc4)cc3C(F)(F)F)cn2)ccc1=O,BRAF V600E,cell-free assay,,competition with immobilised ligand,1 µM,remaining binding,97%
CN(C)C1CCN(CC#Cc2nn(C3CCCC3)c3nc(NCc4ccccc4)ncc23)C1 (centres unmarked),BRAF,enzyme activity,inhibitor,FRET,0.1 µM,inhibition,-3%
